Laboratory results published in article PMC4281097 (Journal of Medicinal Chemistry, 2014).
Entries after “also recorded” stand apart in the source; their conditions may differ. Like-named read-outs stand apart in the source and are kept apart here.

What was measured:
EWS-FLI1 [1] = molecular target: T1, EWS-FLI1 (Homo sapiens, UniProt Q01543+Q01844); test: ELISA-like binding assay of biotin conjugate to immobilized recombinant EWS-FLI1
T1 sequence (Q01844 1-264): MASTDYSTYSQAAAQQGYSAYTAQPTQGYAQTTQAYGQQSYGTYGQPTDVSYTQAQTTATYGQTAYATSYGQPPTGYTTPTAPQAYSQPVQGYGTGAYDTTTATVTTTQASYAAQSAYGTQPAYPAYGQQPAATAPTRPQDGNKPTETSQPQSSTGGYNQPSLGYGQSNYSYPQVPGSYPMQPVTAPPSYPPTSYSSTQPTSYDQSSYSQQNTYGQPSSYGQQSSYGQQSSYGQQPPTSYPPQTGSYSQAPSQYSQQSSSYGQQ
T1 sequence (Q01543 220-452): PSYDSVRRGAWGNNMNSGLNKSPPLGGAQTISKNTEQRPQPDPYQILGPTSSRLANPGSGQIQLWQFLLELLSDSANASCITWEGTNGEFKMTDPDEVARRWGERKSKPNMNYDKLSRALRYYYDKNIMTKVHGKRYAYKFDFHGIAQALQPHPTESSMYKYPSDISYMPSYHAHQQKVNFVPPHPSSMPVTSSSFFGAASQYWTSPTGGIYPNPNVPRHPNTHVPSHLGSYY
In short: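 EWS-FLI1 expressed in BL21 (1 mM IPTG, 2 h, 27 °C) and recovered from inclusion bodies. Denatured in guanidinium, Ni-chelate purified, refolded on-column by gradient out of urea, then imidazole-eluted. Wells coated overnight with 20 nM protein and blocked with 4% BSA/PBS (1 h, rt). Biotinylated test compound from DMSO stock added for 1 h. Detection used HRP-streptavidin (1:5000, 1 h, rt) and colorimetric substrate read at 405 nm.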

BSA = BSA (Bos taurus, UniProt P02769); test: ELISA-like binding assay, immobilized BSA control; parameters: species or system bovine; settings: BSA immobilized instead of EWS-FLI1
Chain of BSA (P02769 25-607): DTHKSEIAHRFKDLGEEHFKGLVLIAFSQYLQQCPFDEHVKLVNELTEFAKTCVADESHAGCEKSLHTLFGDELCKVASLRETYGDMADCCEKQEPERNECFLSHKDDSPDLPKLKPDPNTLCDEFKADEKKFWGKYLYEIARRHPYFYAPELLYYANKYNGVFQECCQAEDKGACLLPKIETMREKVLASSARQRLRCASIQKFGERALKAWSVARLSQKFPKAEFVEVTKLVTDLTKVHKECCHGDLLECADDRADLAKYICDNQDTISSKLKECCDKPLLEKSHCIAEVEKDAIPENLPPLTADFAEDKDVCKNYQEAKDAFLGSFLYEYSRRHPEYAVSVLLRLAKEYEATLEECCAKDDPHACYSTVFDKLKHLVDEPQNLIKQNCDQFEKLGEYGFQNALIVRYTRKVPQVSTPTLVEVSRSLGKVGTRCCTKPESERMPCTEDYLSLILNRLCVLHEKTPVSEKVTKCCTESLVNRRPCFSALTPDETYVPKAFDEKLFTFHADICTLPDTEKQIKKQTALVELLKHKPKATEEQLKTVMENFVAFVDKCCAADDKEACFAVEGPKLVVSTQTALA
In short: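 BSA immobilized in wells in place of recombinant EWS-FLI1. Biotinylated test compound, diluted from DMSO stock in assay buffer, was incubated 1 h. Wells washed five times. Detection used HRP-streptavidin (1:5000, 1 h, room temperature) and colorimetric substrate, with absorbance at 405 nm.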

[2] = system: ES cell lines (TC32 and TC71); test: Cell proliferation assay in ES cell lines; assay type: cell-based, human; settings: for Growth inhibition / antiproliferative activity in words: ES cell lines containing EWS-FLI1; for GI50: read-out: GI50 bound used to select compounds for the reporter assay
TC32 cells [3] = settings: cited from earlier work
EWS-FLI1 [4] = molecular target: T1, EWS-FLI1; test: EWS-FLI1/NR0B1 reporter luciferase assay in transfected COS7 cells; assay type: cell-based; settings: COS7 cells transfected with EWS-FLI1 and NR0B1 reporter, 20 h treatment
In short: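 COS7 cells (DMEM, 10% FBS) transiently co-transfected with NR0B1 luciferase reporter carrying EWS-FLI1 binding sites plus full-length EWS-FLI1 or empty pCI-neo vector. Treated 1.5 h post-transfection with test compound at 0.05, 0.15, 0.5, 1.5, 5 or 15 μM, or DMSO. Luciferase measured 20 h later. IC50 from sigmoidal dose–response fit. Quadruplicate wells, mean ± SD of a representative experiment.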

TC32 cells [5] = test: Cell proliferation assay; assay type: cell-based, human; settings: for Fold loss of growth inhibitory activity in TC32 cells compared to 2: relative to 2
PANC1 cells = test: Cell proliferation assay; assay type: cell-based, human; settings: PANC1 cells (selectivity control)
In short: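 TC71 grown in RPMI with 10% FBS and 1% HEPES; PANC1 in DMEM with 10% FBS; both at 37 °C, 5% CO2. Cells plated in colorless medium at 5000–15000 cells/well depending on line. Test compound or DMSO vehicle added the day after plating. Viable cells quantified by MTT or WST-1 after 3 days of treatment. GI50 derived by nonlinear regression.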

## CN(C(=O)CCCCCNC(=O)CCCC[C@H]1SCC2NC(=O)NC21)c1ccc(C(=O)CC2(O)C(=O)Nc3c(Cl)ccc(Cl)c32)cc1 (stereo partly drawn) [compound 24, N-(4-(2-(4,7-Dichloro-3-hydroxy-2-oxoindolin-3-yl)acetyl)phenyl)-N-methyl-6-(5-((4R)-2-oxohexahydro-1H-thieno[3,4-d]imidazol-4-yl)pentanamido)hexanamide]
EWS-FLI1 [1]
  Concentration at which binding saturation was reached: 20 µM
BSA
  Binding to immobilized BSA in words: No binding was detected

## 4,7-Dichloro-3-(2-(4-ethoxyphenyl)-2-oxoethyl)-3-hydroxyindolin-2-one [9n]
[2]
  Growth inhibition / antiproliferative activity in words: complete loss of activity

## O=C(CC1(O)C(=O)Nc2c(Cl)ccc(Cl)c21)c1ccc(Oc2ccccc2)cc1 (centres unmarked) [9q, 4,7-Dichloro-3-hydroxy-3-(2-oxo-2-(4-phenoxyphenyl)ethyl)indolin-2-one]
[2]
  Growth inhibition / antiproliferative activity in words: complete loss of activity

## COc1ccc(C(=O)CC2(O)C(=O)Nc3c(Cl)ccc(Cl)c32)c(OC)c1OC (centres unmarked) [9f, 4,7-Dichloro-3-hydroxy-3-(2-oxo-2-(2,3,4-trimethoxyphenyl)ethyl)indolin-2-one]
[2]; ES cells, relative to 2
  Fold loss of growth activity / potency compared to 2: 3 fold

## COc1ccc(C(=O)CC2(O)C(=O)Nc3c(Cl)ccc(Cl)c32)cc1 (single isomer, unassigned) [S-(−) enantiomer of 2]
TC32 cells [3]; in vitro
  Fold more potent in vitro than racemic 2: 4 fold
TC32 cells [3]; read-out: GI50 of single enantiomer, in vitro, TC32 cells
  GI50: 280 nM

## COc1ccc(C(=O)CC2(OC)C(=O)N(C)c3c(Cl)ccc(Cl)c32)cc1 (centres unmarked) [compound 15, 4,7-Dichloro-3-methoxy-3-(2-(4-methoxyphenyl)-2-oxoethyl)-1-methylindolin-2-one]
[2]
  Growth inhibition / antiproliferative activity in words: inactive; also recorded: no antiproliferative activity
EWS-FLI1 [4]
  Inhibition of EWS-FLI1 transcriptional activity in words: modest inhibitory effects

## COc1ccccc1C(=O)CC1(O)C(=O)Nc2c(Cl)ccc(Cl)c21 (centres unmarked) [9a, 4,7-Dichloro-3-hydroxy-3-(2-(2-methoxyphenyl)-2-oxoethyl)indolin-2-one]
[2]
  Growth inhibition / antiproliferative activity in words: reduced inhibition of cell growth; also recorded: no antiproliferative activity
EWS-FLI1 [4]
  Inhibition of EWS-FLI1 transcriptional activity in words: did not inhibit

## 4,7-Dichloro-3-hydroxyl-3-(2-oxo-2-p-tolylethyl)-1,3-dihydroindol-2-one [9m]
[2]; ES cells, relative to 2
  Fold loss of growth activity / potency compared to 2: 3 fold
[2]; ES cells
  GI50: ≤ 2700 nM
EWS-FLI1 [4]
  Inhibition of EWS-FLI1 transcriptional activity in words: lower than 2

## COc1ccc(C(=O)C[C@]2(O)C(=O)Nc3c(Cl)ccc(Cl)c32)cc1 [R-(+)]
TC32 cells [3]; in vitro
  In vitro activity of enantiomer in words: almost inactive

## COc1ccc(C(=O)CC2(OC)C(=O)Nc3c(Cl)ccc(Cl)c32)cc1 (centres unmarked) [compound 11, 4,7-Dichloro-3-methoxy-3-(2-(4-methoxyphenyl)-2-oxoethyl)indolin-2-one]
[2]
  Growth inhibition / antiproliferative activity in words: complete loss of inhibitory activity; also recorded: no antiproliferative activity
EWS-FLI1 [4]
  Inhibition of EWS-FLI1 transcriptional activity in words: did not display any inhibition

## COc1ccc(C(=O)CC2(O)C(=O)Nc3c(OC)ccc(OC)c32)cc1 (centres unmarked) [6e, 3-Hydroxy-4,7-dimethoxy-3-(2-(4-methoxyphenyl)-2-oxoethyl)indolin-2-one]
TC32 cells [5]
  GI50 in TC32 cells: 1000 nM

## O=C(CC1(O)C(=O)Nc2c(Cl)ccc(Cl)c21)c1ccc(C(F)(F)F)cc1 (centres unmarked) [9j, 4,7-Dichloro-3-hydroxy-3-(2-oxo-2-(4-(trifluoromethyl)phenyl)ethyl)indolin-2-one]
PANC1 cells
  Inhibition of PANC1 cell growth in words: inhibited PANC1 cells growth
TC32 cells [5]
  Fold loss of growth inhibitory activity in TC32 cells compared to 2: 3 fold

## COc1ccc(C(=O)CC2(O)C(=O)N(c3ccccc3)c3c(Cl)ccc(Cl)c32)cc1 (centres unmarked) [14b, 4,7-Dichloro-3-hydroxy-3-(2-(4-methoxyphenyl)-2-oxoethyl)-1-phenylindolin-2-one]
[2]
  Growth inhibition / antiproliferative activity in words: complete loss of activity

## O=C(CC1(O)C(=O)Nc2c(Cl)ccc(Cl)c21)c1ccc(Cl)cc1 (centres unmarked) [compound 1, 4,7-dichloro-3-(2-(4-chlorophenyl)-2-oxoethyl)-3-hydroxyindolin-2-one]
TC32 cells [3]; TC32 cells
  GI50 in TC32 cells: 20000 nM

## 4,7-Dichloro-3-methoxy-3-(2-(4-methoxyphenyl)-2-oxoethyl)indolin-2-one [14a]
TC32 cells [5]
  Fold loss of growth inhibitory activity in TC32 cells compared to 2: 2 fold
[2]; ES cells
  GI50: ≤ 2700 nM
EWS-FLI1 [4]
  Inhibition of EWS-FLI1 transcriptional activity in words: modest inhibitory effects

## COc1cccc(C(=O)CC2(O)C(=O)Nc3c(Cl)ccc(Cl)c32)c1 (centres unmarked) [9b, 4,7-Dichloro-3-hydroxy-3-(2-(3-methoxyphenyl)-2-oxoethyl)indolin-2-one]
[2]
  Growth inhibition / antiproliferative activity in words: reduced inhibition of cell growth

## COc1ccc(C(=O)/C=C2\C(=O)Nc3c(Cl)ccc(Cl)c32)cc1 [compound 10, (Z)-4,7-Dichloro-3-(2-(4-methoxyphenyl)-2-oxoethylidene)indolin-2-one]
TC32 cells [5]
  GI50 in TC32 cells: 1000 nM

## COc1cc(OC)cc(C(=O)CC2(O)C(=O)Nc3c(Cl)ccc(Cl)c32)c1 (centres unmarked) [9d, 4,7-Dichloro-3-(2-(3,5-dimethoxyphenyl)-2-oxoethyl)-3-hydroxyindolin-2-one]
TC32 cells [5]
  Fold loss of growth inhibitory activity in TC32 cells compared to 2: ~10 fold

## CC(C)Oc1ccc(C(=O)CC2(O)C(=O)Nc3c(Cl)ccc(Cl)c32)cc1 (centres unmarked) [9p, 4,7-Dichloro-3-hydroxy-3-(2-(4-isopropoxyphenyl)-2-oxoethyl)indolin-2-one]
[2]
  Growth inhibition / antiproliferative activity in words: complete loss of activity

## COc1cccc(C(=O)CC2(O)C(=O)Nc3c(Cl)ccc(Cl)c32)c1OC (centres unmarked) [9e, 4,7-Dichloro-3-(2-(2,3-dimethoxyphenyl)-2-oxoethyl)-3-hydroxyindolin-2-one]
[2]
  Growth inhibition / antiproliferative activity in words: reduced inhibition of cell growth

## COc1ccc(C(=O)CC2(O)C(=O)Nc3c(Cl)ccc(Cl)c32)c(OC)c1 (centres unmarked) [9c, 4,7-Dichloro-3-(2-(2,4-dimethoxyphenyl)-2-oxoethyl)-3-hydroxyindolin-2-one]
EWS-FLI1 [4]
  Inhibition of EWS-FLI1 transcriptional activity in words: lower than 2

## Nc1ccc(C(=O)CC2(O)C(=O)Nc3c(Cl)ccc(Cl)c32)cc1 (centres unmarked) [9s, 3-[2-(4-Aminophenyl-2-oxoethyl)]-4,7-dichloro-3-hydroxyl 1,3-dihydroindol-2-one]
[2]
  Growth inhibition / antiproliferative activity in words: complete loss of activity

## CN(C)c1ccc(C(=O)CC2(O)C(=O)Nc3c(Cl)ccc(Cl)c32)cc1 (centres unmarked) [9u, 4,7-Dichloro-3-(2-(4-(dimethylamino)phenyl)-2-oxoethyl)-3-hydroxyindolin-2-one]
TC32 cells [5]
  GI50 in TC32 cells: 260 nM
[2]; ES cells, relative to 2
  Fold increase in potency compared to 2: over 3 fold

## COc1ccc(C(=O)CC2(O)C(=O)Nc3c(Cl)ccc(Cl)c32)cn1 (centres unmarked) [compound 18, 4,7-Dichloro-3-hydroxy-3-(2-(6-methoxypyridin-3-yl)-2-oxoethyl)indolin-2-one]
[2]
  Growth inhibition / antiproliferative activity in words: complete loss of growth inhibition
